Published values of several laboratories.
Compare with care: the assays were run in different laboratories.
Target: Mitogen-activated protein kinase kinase kinase 13 (MAP3K13, Homo sapiens, UniProt O43283)
Residues used in one study (O43283 1-966): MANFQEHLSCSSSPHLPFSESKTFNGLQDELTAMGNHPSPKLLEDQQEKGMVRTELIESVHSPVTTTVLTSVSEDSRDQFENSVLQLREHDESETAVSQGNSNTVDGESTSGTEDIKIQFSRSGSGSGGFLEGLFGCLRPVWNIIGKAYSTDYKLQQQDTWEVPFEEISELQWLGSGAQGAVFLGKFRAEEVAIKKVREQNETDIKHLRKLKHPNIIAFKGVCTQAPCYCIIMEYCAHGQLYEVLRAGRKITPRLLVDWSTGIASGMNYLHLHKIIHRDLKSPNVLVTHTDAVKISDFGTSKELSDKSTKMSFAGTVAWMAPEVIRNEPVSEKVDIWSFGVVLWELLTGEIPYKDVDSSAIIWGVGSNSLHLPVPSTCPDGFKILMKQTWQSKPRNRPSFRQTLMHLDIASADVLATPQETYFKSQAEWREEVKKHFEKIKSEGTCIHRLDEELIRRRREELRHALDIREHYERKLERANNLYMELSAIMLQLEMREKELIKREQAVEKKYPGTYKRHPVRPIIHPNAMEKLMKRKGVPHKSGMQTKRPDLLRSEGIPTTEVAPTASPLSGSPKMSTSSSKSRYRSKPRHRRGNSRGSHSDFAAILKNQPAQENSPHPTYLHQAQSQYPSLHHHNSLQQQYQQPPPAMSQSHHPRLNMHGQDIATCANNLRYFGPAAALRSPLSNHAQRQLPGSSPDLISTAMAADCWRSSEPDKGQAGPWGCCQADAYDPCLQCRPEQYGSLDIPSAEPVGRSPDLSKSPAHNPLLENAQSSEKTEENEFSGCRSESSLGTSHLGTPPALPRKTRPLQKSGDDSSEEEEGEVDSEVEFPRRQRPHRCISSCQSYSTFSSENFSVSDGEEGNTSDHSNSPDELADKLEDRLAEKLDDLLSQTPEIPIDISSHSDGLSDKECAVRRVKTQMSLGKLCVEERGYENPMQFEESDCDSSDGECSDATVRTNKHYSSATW

C[C@H]1CCN(c2nccc(-c3cnn4ncccc34)n2)C1  remaining binding (binding; 1 µM): 62%
O=C(c1ccc(Nc2ncc(Cl)c(-c3ccc(Cl)s3)n2)cc1)N1CCC(N2CCCC2)CC1  remaining binding (binding; competition with immobilised ligand; 1 µM): 48%
CN(C)c1nccc(-c2cnc3ncccn23)n1  remaining binding (binding; 1 µM): 76%
C[C@H](NC(=O)c1cnc2n1[C@](C)(Cc1ccc(C#N)cc1)C(=O)N2c1cc(Cl)c(F)c(Cl)c1)C(=O)NC1(c2ccccn2)CC1  remaining binding (cell-free assay; competition with immobilised ligand; 1 µM): 100%
COc1ccnn2ncc(-c3ccnc(N(C)C)n3)c12  remaining binding (binding; 1 µM): 21%
COc1cnc(Nc2cccc(S(N)(=O)=O)c2)nc1N1CCN(c2ccccc2)CC1  remaining binding (binding; competition with immobilised ligand; 1 µM): 96%
CC(=O)N1CCC(c2ccc(C(=O)NC(=N)N)cc2C(F)(F)F)CC1  remaining binding (cell-free assay; competition with immobilised ligand; 1 µM): 100%
COc1ncc2cc3ccccc3nc2c1C#N  remaining binding (cell-free assay; competition with immobilised ligand; 5 µM): 92%
O=C(c1ccc(Nc2nccc(-c3cc4ccccc4s3)n2)cc1)N1CCC(N2CCCC2)CC1  remaining binding (binding; competition with immobilised ligand; 1 µM): 68%
Nc1ncc2c(n1)-c1c([nH]c3ccc(C#CC4CC4)cc13)CCCC2  remaining binding (binding; competition with immobilised ligand; 1 µM): 61%
FC(F)(F)Oc1cccc(-c2cnc3ccc(-c4ccncc4)nn23)c1  remaining binding (cell-free assay; competition with immobilised ligand; 5 µM): 83%
CN(C)c1ncc(F)c(-c2cnn3ncccc23)n1  remaining binding (binding; 1 µM): 90%
O=C(NCCCC1CCCCC1)c1ccc(CNC(=O)c2cnn(-c3ccccc3)c2C(F)(F)F)cc1  remaining binding (cell-free assay; competition with immobilised ligand; 0.1 µM): 100%
O=C(Nc1c[nH]nc1C(=O)NC1CCNCC1)c1cc(F)cc(F)c1  remaining binding (binding; competition with immobilised ligand; 1 µM): 100%
Cc1c(C(=O)O)cc(-c2ccc(C3CCNCC3)cc2)c2ccc(-c3ccc(C(F)(F)F)cc3)cc12  remaining binding (binding; competition with immobilised ligand; 1 µM): 100%
F[C@@H]1CCN(c2nccc(-c3cnn4ncccc34)n2)C1  remaining binding (binding; 1 µM): 100%
O=C(NC[C@@H]1[C@H]2CN(C(=O)OCc3cc(C(F)(F)F)cc(C(F)(F)F)c3)C[C@@H]12)c1ccc2[nH]nnc2c1  remaining binding (cell-free assay; competition with immobilised ligand; 1 µM): 86%
Cc1cnc(Nc2ccc(C(=O)N3CCC(N4CCCC4)CC3)cc2)nc1-c1cc2ccccc2s1  remaining binding (binding; competition with immobilised ligand; 1 µM): 25%
COc1cc(-c2cn(C3CCc4c(F)cccc4N(CC(F)(F)F)C3=O)nn2)ccc1-n1cnc(C)c1 (centres unmarked)  remaining binding (cell-free assay; competition with immobilised ligand; 1 µM): 75%
CN(CCCC(F)(F)F)c1nccc(-c2cnn3ncccc23)n1  remaining binding (binding; 1 µM): 100%
